Measured values reported in ChEMBL document CHEMBL1143437, “2-Aryloxymethylmorpholine histamine H(3) antagonists” (Bioorg Med Chem Lett, 2008).

How the values were obtained:
Histamine H3 receptor [1] = molecular target: T1, Histamine H3 receptor (Homo sapiens, UniProt Q9Y5N1); assay: Displacement of [125I]iodoproxyfan from human recombinant histamine H3 receptor expressed in human SK-N-MC cells; type: cell-based
Method in brief: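 Cells stably expressing human H3 were grown to confluence, washed in PBS, pelleted and stored at −80 °C. Pellets were homogenized in 50 mM Tris–HCl, 5 mM EDTA, pH 7.5, spun at 1000g for 5 min, then at 25,000g for 25 min.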

Histamine H3 receptor [2] = molecular target: T1, Histamine H3 receptor; assay: Antagonist activity at human recombinant histamine H3 receptor expressed in human SK-N-MC cells; type: functional, cell-based; settings: read-out: pA2 (converted)
Histamine H3 receptor [3] = molecular target: T2, Histamine H3 receptor (Rattus norvegicus, UniProt Q9QYN8); assay: Antagonist activity rat recombinant histamine H3 receptor expressed in human SK-N-MC cells; type: functional, cell-based; settings: read-out: pA2 (converted)
Histamine H3 receptor [4] = molecular target: T2, Histamine H3 receptor; assay: Displacement of [125I]iodoproxyfan from rat recombinant histamine H3 receptor expressed in human SK-N-MC cells; type: cell-based
Rattus norvegicus = assay: Ex vivo histamine H3 receptor occupancy in rat striatum at 0.3 mg/kg, po; type: functional
Method in brief: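 Rats were dosed orally, and striatal H3 receptor occupancy was measured ex vivo 60 min after dosing. Plasma and brain drug levels were taken at the same time. Values are mean ± SEM, n = 3.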

T2 sequence (Q9QYN8 whole entry): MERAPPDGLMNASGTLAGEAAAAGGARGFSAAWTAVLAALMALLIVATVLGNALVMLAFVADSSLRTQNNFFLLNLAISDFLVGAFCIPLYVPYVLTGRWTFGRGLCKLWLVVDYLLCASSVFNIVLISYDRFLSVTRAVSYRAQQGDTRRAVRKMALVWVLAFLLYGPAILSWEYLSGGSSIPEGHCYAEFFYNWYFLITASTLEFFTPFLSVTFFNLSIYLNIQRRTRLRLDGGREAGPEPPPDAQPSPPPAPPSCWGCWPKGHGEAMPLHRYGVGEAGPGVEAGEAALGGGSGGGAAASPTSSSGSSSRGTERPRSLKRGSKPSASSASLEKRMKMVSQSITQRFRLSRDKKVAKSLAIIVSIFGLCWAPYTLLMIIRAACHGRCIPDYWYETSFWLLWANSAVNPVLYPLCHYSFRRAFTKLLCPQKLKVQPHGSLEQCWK
T1 sequence (Q9Y5N1 whole entry): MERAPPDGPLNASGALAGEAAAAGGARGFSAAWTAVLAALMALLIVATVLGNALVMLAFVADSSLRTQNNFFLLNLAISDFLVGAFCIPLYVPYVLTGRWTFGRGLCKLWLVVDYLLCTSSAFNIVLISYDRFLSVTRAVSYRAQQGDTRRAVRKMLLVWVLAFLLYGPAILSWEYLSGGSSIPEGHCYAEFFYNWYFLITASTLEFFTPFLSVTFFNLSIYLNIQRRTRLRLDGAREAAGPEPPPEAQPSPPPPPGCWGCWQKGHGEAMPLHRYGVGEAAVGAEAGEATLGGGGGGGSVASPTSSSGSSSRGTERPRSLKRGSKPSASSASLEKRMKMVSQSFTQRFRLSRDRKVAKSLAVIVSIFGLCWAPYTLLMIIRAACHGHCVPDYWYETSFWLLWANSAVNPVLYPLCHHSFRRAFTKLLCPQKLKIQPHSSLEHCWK

Compound	Ki (Histamine H3 receptor [1]) [nM]	Kb (Histamine H3 receptor [2]) [nM]	Kb (Histamine H3 receptor [3]) [nM]	Ki (Histamine H3 receptor [4]) [nM]	Activity (Rattus norvegicus) [%]
CCOc1ccccc1OCC1CN(C2CC2)CCO1 (stereo not given)	> 10000				
CN1CCOC(COc2ccc(CN3CCOCC3)cc2)C1 (stereo not given)	2100				
c1cc(OCC2CN(C3CCCC3)CCO2)ccc1CN1CCOCC1 (stereo not given)	3.6	0.955	4.79	20	
CCOc1ccccc1OCC1CN(C(C)C)CCO1 (stereo not given)	9000				
c1cc(CN2CCOCC2)cc(OCC2CN(C3CCC3)CCO2)c1 (stereo not given)	37	14.1	79.4	277	
c1cc(OCC2CN(C3CCCC3)CCO2)ccc1CN1CCCC1 (stereo not given)	2.2	0.331	1.58	9.8	
CCOc1ccccc1OCC1CN(C2CCC2)CCO1 (stereo not given)	7100				
CCOc1ccccc1OCC1CN(C2CCCC2)CCO1 (stereo not given)	5300				
c1cc(OCC2CN(C3CCCC3)CCO2)ccc1CN1CCCCC1 (stereo not given)	2.5	0.148	1.55	10	
c1cc(OCC2CN(C3CC3)CCO2)ccc1CN1CCOCC1 (stereo not given)	106				
c1cc(OCC2CN(C3CCC3)CCO2)ccc1CN1CCOCC1 (stereo not given)	18	3.09	19.1	75	
c1cc(OC[C@@H]2CN(C3CCCC3)CCO2)ccc1CN1CCOCC1	1.9	0.38	2.14	9.7	80
CCN1CCOC(COc2ccc(CN3CCOCC3)cc2)C1 (stereo not given)	165				
c1cc(CN2CCOCC2)cc(OCC2CN(C3CC3)CCO2)c1 (stereo not given)	566				
c1ccc(OCC2CNCCO2)cc1 (stereo not given)	> 10000				
CC(C)N1CCOC(COc2ccccc2)C1 (stereo not given)	4800				
CC(C)N1CCOC(COc2ccc(CN3CCOCC3)cc2)C1 (stereo not given)	49			92	
c1cc(OC[C@H]2CN(C3CCCC3)CCO2)ccc1CN1CCOCC1	31	7.94	43.7	121	
CC(C)N1CCOC(COc2cccc(CN3CCOCC3)c2)C1 (stereo not given)	102	44.7	251	562	
